Experimental data taken from article PMC6519384 (Andrology, 2018).

Experiments:
[1] = DMAU added to serum with increasing NaF, DMA measured; assay type: in vitro ADME, human; conditions: Table S1, Experiment 3
[2] = Single oral dose of 200 mg DMAU in healthy men; assay type: in vivo, human; conditions: oral 200 mg DMAU
Method in brief: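 Fifteen healthy men took 200 mg DMAU orally after a meal, in castor oil/benzyl benzoate or as capsule powder. Ten blood draws over 24 h went into plain tubes (kept at RT) and NaF‑containing tubes (4 °C), each held 30 min before centrifugation. DMA and DMAU were measured by LC‑MS/MS. The plain minus NaF‑EDTA DMA difference was regressed on average DMAU, split at 10 ng/mL.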

blood esterases = test: Ex vivo addition of DMAU to blood in different blood collection tubes; assay type: in vitro ADME, human; conditions: for Reduction of conversion of DMAU to DMA in NaF tubes: NaF 15 mg/mL blood; for Reduction of conversion of DMAU to DMA in NaF tubes / DMA level: 60 min at RT; for DMA level: plain tube
Method in brief: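 Freshly drawn venous whole blood from healthy men is split into 2 mL aliquots in plain or esterase-inhibitor tubes, in duplicate. DMAU in methanol is added to 125–1000 ng/mL and held 30 or 60 min at 4 °C or 60 min at 23 °C before centrifugation. DMA is extracted twice with MTBE/hexane (50:50) and run by LC‑MS/MS. Duplicates are averaged and results given as % difference vs plain tube under the same conditions.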

[3] = DMAU 300 ng/mL, K2EDTA (1.8 mg/mL) tube, 30 min 4 °C
[4] = DMAU 300 ng/mL, K2EDTA (1.8 mg/mL) tube, 60 min 4 °C
[5] = DMAU 300 ng/mL, K2EDTA (1.8 mg/mL) tube, 60 min RT
[6] = DMAU 300 ng/mL, NaF (1.5 mg/mL) + Na2EDTA (3 mg/mL) tube, 30 min 4 °C
[7] = DMAU 300 ng/mL, NaF (1.5 mg/mL) + Na2EDTA (3 mg/mL) tube, 60 min 4 °C
[8] = DMAU 300 ng/mL, NaF (5 mg/mL) + K2Oxalate (4 mg/mL) tube, 60 min 4 °C
[9] = DMAU 300 ng/mL, NaF (5 mg/mL) + K2Oxalate (4 mg/mL) tube, 60 min RT
[10] = DMAU 300 ng/mL, P800 tube, 30 min 4 °C
[11] = DMAU 300 ng/mL, P800 tube, 60 min 4 °C
[12] = DMAU 300 ng/mL, P800 tube, 60 min RT
[13] = DMAU 600 ng/mL, K2EDTA (1.8 mg/mL) tube, 30 min 4 °C
[14] = DMAU 600 ng/mL, K2EDTA (1.8 mg/mL) tube, 60 min 4 °C
[15] = DMAU 600 ng/mL, K2EDTA (1.8 mg/mL) tube, 60 min RT
[16] = DMAU 600 ng/mL, NaF (1.5 mg/mL) + Na2EDTA (3 mg/mL) tube, 30 min 4 °C
[17] = DMAU 600 ng/mL, NaF (1.5 mg/mL) + Na2EDTA (3 mg/mL) tube, 60 min 4 °C
[18] = DMAU 600 ng/mL, NaF (1.5 mg/mL) + Na2EDTA (3 mg/mL) tube, 60 min RT
[19] = DMAU 600 ng/mL, NaF (5 mg/mL) + K2Oxalate (4 mg/mL) tube, 30 min 4 °C
[20] = DMAU 600 ng/mL, NaF (5 mg/mL) + K2Oxalate (4 mg/mL) tube, 60 min 4 °C
[21] = DMAU 600 ng/mL, NaF (5 mg/mL) + K2Oxalate (4 mg/mL) tube, 60 min RT
[22] = DMAU 600 ng/mL, P800 tube, 30 min 4 °C
[23] = DMAU 600 ng/mL, P800 tube, 60 min 4 °C
[24] = DMAU 600 ng/mL, P800 tube, 60 min RT

Question: What does the source list for `CCCCCCCCCCC(=O)O[C@H]1CC[C@H]2[C@H]3[C@H]([C@@H](C)C[C@]12C)[C@H]1CCC(=O)C=C1C[C@H]3C` [DMAU, dimethandrolone undecanoate]?
Answer: Conversion of DMAU to DMA in serum [1]: no conversion; Difference in DMA concentrations between plain and NaF‐EDTA tubes ([2]; DMAU concentrations above 10 ng/mL): 22%; Mean difference in DMA concentrations between plain and NaF‐EDTA tubes ([2]; DMAU concentrations below 10 ng/mL): ~0%; Reduction of conversion of DMAU to DMA in NaF tubes (blood esterases; DMAU 125 ng/mL): 72%; DMA level (blood esterases; DMAU 125 ng/mL): 1.57 ng/mL; Reduction of conversion of DMAU to DMA in NaF tubes (blood esterases; DMAU 250 ng/mL): 61.3%; DMA level (blood esterases; DMAU 250 ng/mL): 2.79 ng/mL; % difference vs. Plain (blood esterases; [3]): −56.1%; DMA (blood esterases; [3]): 1.4 ng/mL; % difference vs. Plain (blood esterases; [4]): −76.5%; DMA (blood esterases; [4]): 1.4 ng/mL; % difference vs. Plain (blood esterases; [5]): +15.2%; DMA (blood esterases; [5]): 9.7 ng/mL; % difference vs. Plain (blood esterases; [6]): −80.6%; DMA (blood esterases; [6]): 0.6 ng/mL; % difference vs. Plain (blood esterases; [7]): −77.3%; DMA (blood esterases; [7]): 1.3 ng/mL; DMA (blood esterases; DMAU 300 ng/mL, NaF (5 mg/mL) + K2Oxalate (4 mg/mL) tube, 30 min 4 °C): LLOQ; % difference vs. Plain (blood esterases; [8]): −82.2%; DMA (blood esterases; [8]): 1 ng/mL; % difference vs. Plain (blood esterases; [9]): −31.9%; DMA (blood esterases; [9]): 5.7 ng/mL; % difference vs. Plain (blood esterases; [10]): −78.1%; DMA (blood esterases; [10]): 0.7 ng/mL; % difference vs. Plain (blood esterases; [11]): −84.2%; DMA (blood esterases; [11]): 0.9 ng/mL; % difference vs. Plain (blood esterases; [12]): −20.6%; DMA (blood esterases; [12]): 6.7 ng/mL; DMA (blood esterases; DMAU 300 ng/mL, Plain tube, 30 min 4 °C): 3.3 ng/mL; DMA (blood esterases; DMAU 300 ng/mL, Plain tube, 60 min 4 °C): 5.9 ng/mL; DMA (blood esterases; DMAU 300 ng/mL, Plain tube, 60 min RT): 8.4 ng/mL; Reduction of conversion of DMAU to DMA in NaF tubes (blood esterases; DMAU 500 ng/mL): 54.3%; DMA level (blood esterases; DMAU 500 ng/mL): 5.54 ng/mL; % difference vs. Plain (blood esterases; [13]): −17.1%; DMA (blood esterases; [13]): 1.2 ng/mL; % difference vs. Plain (blood esterases; [14]): −46.4%; DMA (blood esterases; [14]): 2.3 ng/mL; % difference vs. Plain (blood esterases; [15]): +13.4%; DMA (blood esterases; [15]): 16.5 ng/mL; % difference vs. Plain (blood esterases; [16]): −30.0%; DMA (blood esterases; [16]): 1 ng/mL; % difference vs. Plain (blood esterases; [17]): −43.5%; DMA (blood esterases; [17]): 2.4 ng/mL; % difference vs. Plain (blood esterases; [18]): −29.4%; DMA (blood esterases; [18]): 10.2 ng/mL; % difference vs. Plain (blood esterases; [19]): −38.7%; DMA (blood esterases; [19]): 0.9 ng/mL; % difference vs. Plain (blood esterases; [20]): −72.7%; DMA (blood esterases; [20]): 1.2 ng/mL; % difference vs. Plain (blood esterases; [21]): −34.1%; DMA (blood esterases; [21]): 9.6 ng/mL; % difference vs. Plain (blood esterases; [22]): −42.5%; DMA (blood esterases; [22]): 0.9 ng/mL; % difference vs. Plain (blood esterases; [23]): −67.1%; DMA (blood esterases; [23]): 1.4 ng/mL; % difference vs. Plain (blood esterases; [24]): −25.9%; DMA (blood esterases; [24]): 10.8 ng/mL; DMA (blood esterases; DMAU 600 ng/mL, Plain tube, 30 min 4 °C): 1.5 ng/mL; DMA (blood esterases; DMAU 600 ng/mL, Plain tube, 60 min 4 °C): 4.3 ng/mL; DMA (blood esterases; DMAU 600 ng/mL, Plain tube, 60 min RT): 14.5 ng/mL; Reduction of conversion of DMAU to DMA in NaF tubes (blood esterases; DMAU 1000 ng/mL): 48.8%; DMA level (blood esterases; DMAU 1000 ng/mL): 8.82 ng/mL; Reduction of overestimation of DMA by collecting blood into NaF tubes (blood esterases; increasing amounts of DMAU added to blood): 30–85%
